Source: PubChem BioAssay (Johns Hopkins Ion Channel Center)
In the library only some 3.5% were active in any assay of this set; here they are far more common.
MrgX1 ag = activates human MrgX1 receptor signaling; MrgX1-HEK293 cells, Fluo-4 calcium fluorescence, agonist mode; stronger effect = higher value; Q96LB2; B-score at 10 µM; actives 0.44% (n = 310,000);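 active = calcium response B-score plate-corrected fluorescence ratio at least 3 library SD, with starting fluorescence B-score inside 5 SD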
Target sequence (Q96LB2 whole entry, looked up): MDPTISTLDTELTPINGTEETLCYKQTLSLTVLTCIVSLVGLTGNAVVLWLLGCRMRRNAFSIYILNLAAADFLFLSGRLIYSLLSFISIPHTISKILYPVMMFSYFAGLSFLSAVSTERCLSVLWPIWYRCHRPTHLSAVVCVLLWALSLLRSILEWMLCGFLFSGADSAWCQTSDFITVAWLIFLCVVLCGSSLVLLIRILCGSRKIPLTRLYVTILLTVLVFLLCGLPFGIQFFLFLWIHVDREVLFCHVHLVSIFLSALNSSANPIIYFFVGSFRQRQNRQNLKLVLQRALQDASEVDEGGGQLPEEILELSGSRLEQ
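Material: MrgX1-expressing HEK293 cells / Dosing: compound as first of three additions / Incubation: overnight seeding, then 1 h dark dye loading / Signal: Fluo-4 NW calcium fluorescence / Evaluation: B-scored fluorescence response ratio / Benchmarks: positive and negative control wells on each plate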
RGS4 inh = human RGS4 inhibition | P49798 | HEK293 M3R/RGS4 inducible, Fluo-4 calcium flux; stronger effect = higher value; triggered by carbachol at its EC20 | B-score at 10 µM | actives 0.45% (n = 310,000) | AID 463165;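 active = B-score, a plate-corrected calcium signal, over three deviations above library mean, with baseline fluorescence within five deviations of library mean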;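 note: RGS4 expression induced by doxycycline in cells with stable M3 receptor; B-score is computed from the integrated fluorescence ratio over baseline after carbachol; higher B-score means a larger calcium signal and so more RGS4 inhibition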
Target sequence (P49798 whole entry, looked up): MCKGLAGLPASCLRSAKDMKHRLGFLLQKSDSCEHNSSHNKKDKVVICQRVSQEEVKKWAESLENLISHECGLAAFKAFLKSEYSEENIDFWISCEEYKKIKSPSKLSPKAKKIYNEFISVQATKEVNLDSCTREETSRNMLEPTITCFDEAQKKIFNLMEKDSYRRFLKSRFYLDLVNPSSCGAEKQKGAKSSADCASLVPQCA
MrgX1 antag = antagonists of human MrgX1 receptor; B-score at 10 µM; Q96LB2; actives 1.3% (n = 310,000); MRGX1-HEK293 calcium flux, Fluo-4, BAM8-22 antagonism; stronger effect = lower value;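 active = calcium-response B-score plate-corrected more than 3 library SD below zero, starting fluorescence within 5 deviations, no agonist response on first addition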;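 note: peak minus trough fluorescence over baseline after final BAM8-22 challenge near maximal dose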
MrgX1 PAM = human MrgX1 positive allosteric modulation, primary screen; Q96LB2; actives 0.63% (n = 310,000); B-score at 10 µM; AID 588675; MrgX1-HEK293, Fluo-4 calcium flux, FDSS; stronger effect = higher value;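 active = plate-corrected calcium response at least 3 library SD above typical, normal starting fluorescence, not activating the receptor alone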;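 note: compound read alongside a low EC10 to EC30 dose of BAM8-22 agonist; peak minus trough fluorescence over baseline measured at the second addition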
RGS4 act = potentiators or activators of RGS4. B-score at 10 µM. HEK293 M3R/inducible RGS4, carbachol calcium flux Fluo4; stronger effect = lower value. actives 0.92% (n = 310,000);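 active = B-score of the integrated calcium signal more than 4 SD below the library mean, with starting fluorescence not abnormally high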;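 note: negative B-score means reduced calcium response which marks RGS4 activation or potentiation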
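Reagent: ECmax carbachol challenge; Test system: M3R-expressing HEK293 line, RGS4 induced by doxycycline; Schedule: overnight RGS4 induction, 30 min dye load 37 °C, 20 min compound RT; Detection: calcium dye Fluo4 fluorescence; Read-out: Agonist-evoked peak-minus-minimum fluorescence over baseline, integrated ratio, B score.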
Active calls of the source: *; i = inactive; . = no result given.

SMILES	MrgX1 ag	RGS4 inh	MrgX1 antag	MrgX1 PAM	RGS4 act
Cc1cc(-c2csc(NC(=O)c3ccc(=O)[nH]c3)n2)c(C)n1Cc1ccccc1	i	i	i	i	i
Fc1ccccc1CNc1nc(-c2cccnc2)nc2ccccc12	38*	i	i	i	-9.1*
Cc1c(CCC(=O)O)c(=O)oc2c(C)c(OCc3cc4c(cc3Cl)OCO4)ccc12	i	i	i	i	i
COc1ccc(C(C[N+](=O)[O-])c2c(C)[nH]c3ccccc23)cc1OC (centres undefined)	i	i	i	i	i
O=C(CCc1nnc(CCCCc2ccccc2)o1)NCCN1CCOC1=O	i	i	-5.3*	i	i
CC(=O)Oc1cc(O)c2c(=O)c(OC(C)=O)c(-c3ccc(OC(C)=O)c(OC(C)=O)c3)oc2c1	i	i	i	8*	i
CC1CCC(NC(=O)c2ccc(COc3ccccc3)o2)CC1 (centres undefined)	i	i	i	i	i
CCn1c(C)c(C(C)=O)c(N2CCN(c3ccccn3)CC2)nc1=S	i	i	i	i	i
COc1cc(/C=C2\C(=N)N3N=C(C)SC3=NC2=O)cc(OC)c1OCCOc1ccccc1C	i	i	i	i	i
COC(=O)c1cc2occc2n1Cc1nc(-c2ccccc2Cl)oc1C	i	i	i	i	-7.5*
S=C(NCCC(c1ccccc1)c1ccccc1)Nc1cccc(Cl)c1	i	i	i	i	-7.6*
CC1CCN(c2ccc3nnc(CCC(=O)N4CCCCC4)n3n2)CC1	i	i	i	i	i
CS(=O)(=O)N(Cc1ccccc1Cl)c1ccc(C(=O)N2CCCC2)cc1	i	i	i	i	i
COc1cccc(C2C3=C(N=c4s/c(=C\c5ccc(OCC(=O)O)cc5)c(=O)n42)c2ccccc2CC3)c1 (centres undefined)	i	i	-7.5*	i	-8.4*
CC(Nc1nc(-c2ccc(F)cc2)cs1)c1nc2cc(Cl)c(N3CCCCC3)cc2n1CCCO (centres undefined)	i	i	i	i	i
CCN1C(=O)/C(=C/C=C2/CCCN2C)OC1=S	27*	i	i	i	i
N/C(=N\OC(=O)c1ccc2ccccc2c1)c1ccccc1Cl	i	i	i	i	i
COc1ccc(C(CCNCc2ccc(OC(C)C)cc2)C(C)C)cc1 (centres undefined)	i	i	-5.4*	i	i
CCOC(=O)CC1CCCCN1Cc1cn(C)nc1-c1ccc2c(c1)OCCO2 (centres undefined)	i	i	i	i	i
O=C(NCCc1nccs1)C1CCC(=O)N(CCc2ccc(Cl)cc2)C1 (centres undefined)	i	i	i	i	i
COc1ccc(Cl)cc1NC(=O)C[n+]1cccc(C)c1	i	i	i	i	i
COc1cc(-c2noc(C)c2-c2ccc3[nH]ccc3c2)cc(OC)c1OC	i	i	i	i	-7.2*
O=C(CSc1nnc(NC(=O)c2ccccc2Cl)s1)Nc1ccc2c(c1)oc1ccccc12	i	i	-4.6*	i	i
CCCN(CCC)C(=O)Cn1c(=O)c2ccccc2n2c(=S)sc(-c3ccccc3C)c12	i	i	-4.6*	i	i
COc1ccc(-n2c(O)c(/C=C3\C=Nc4ccccc43)c(=O)[nH]c2=O)cc1	.	i	.	.	i
SMILES	MrgX1 ag	RGS4 inh	MrgX1 antag	MrgX1 PAM	RGS4 act
C[N+](C)(C)CCCNC(=O)c1ccc(/C=N/O)nc1	i	i	-5.1*	i	i
COCCCNC(=O)CN(c1cccc(Cl)c1)S(C)(=O)=O	i	i	i	i	i
COC(=O)CS(=O)(=O)c1nnc([C@H](Cc2ccccc2)NC(=O)OC(C)(C)C)o1	30*	i	i	i	i
O=C(CCNC(=O)Cn1ccc2ccccc2c1=O)NCc1ccccn1	i	i	i	i	i
Cc1cccc(OCc2n(CC(=O)OC3CC(C)CCC3C(C)C)c3ccccc3[n+]2C)c1 (centres undefined)	i	i	-9.6*	i	-12*
Cn1nc(-c2ccccc2)c(C#N)c1Sc1cccc(Cl)c1	i	i	i	i	-7.3*
CCc1ccc2oc(=O)cc(CN3CCC(C)CC3)c2c1	29*	i	i	i	i
N=C1/C(=C/c2ccc(OC(=O)c3ccco3)cc2)C(=O)N=C2SC=CN12	i	i	i	12*	i
CCCC1=NN2C(=N)/C(=C\c3ccc(OCCOc4ccc(NC(C)=O)cc4)c(OC)c3)C(=O)N=C2S1	i	i	i	15*	i
CCOC(=O)/C(=C/c1ccco1)NC(=O)c1ccc(Br)o1	i	i	i	i	i
Nc1nnc(SCc2ccccc2Cl)s1	i	i	i	i	i
Cc1ccc(NS(=O)(=O)c2cc([N+](=O)[O-])ccc2N/N=C/c2sc(N3CCOCC3)nc2-c2ccccc2)c(C)c1	i	i	-9.4*	i	i
Cc1cccn2c(=O)c3cc(C(=O)NCc4ccco4)c(=N)n(CCc4ccccc4)c3nc12	i	.	i	i	.
CC(C)CN(C(=O)c1nn(C)c(=O)c2ccccc12)c1nc2ccccc2s1	i	i	i	7*	i
O=c1oc2ccccc2cc1-c1nc2c(s1)CCc1ccccc1-2	i	i	-6.8*	i	i
COC(=O)c1[nH]c2cc(C)ccc2c1NC(=O)CN1CCCc2ccccc21	i	i	i	i	-7.3*
Cn1nc(C(C)(C)C)c([N+](=O)[O-])c1C(=O)NC1CCCCC1	i	i	i	i	i
CCOC(=O)c1c(NC(=O)Cn2cnc([N+](=O)[O-])n2)sc2c1CCC(C)C2 (centres undefined)	i	i	i	i	i
COc1cccc(/C=N/Nc2nc3ccccc3n3cnnc23)c1O	i	i	i	i	-7.1*
Cc1ccc(N2C3=C(C(=O)CC(C)(C)C3)C(c3cn(C)nc3C)C3=C2CC(C)(C)CC3=O)cc1	i	i	-6.6*	i	i
N#Cc1cc([N+](=O)[O-])cnc1N(CCO)CCO	i	i	i	i	i
CC1CCN(c2cc(C#N)c(C#N)cc2[N+](=O)[O-])CC1	i	i	i	11*	i
